Results on 44 molecules are retold here after ChEMBL document CHEMBL4765370, “Design, synthesis, and biological evaluation of aryl piperazines with potential as antidiabetic agents via the stimulation of glucose uptake and inhibition of NADH:ubiquinone oxidoreductase” (Eur J Med Chem, 2020).

In one data set the test system is C2C12. Briefly: Induction of glucose uptake in mouse C2C12 cells assessed as [3H]2-deoxyglucose uptake preincubated for 16 hrs followed by followed by [3H]2-deoxyglucose addition and measured after 10 mins by liquid scintillation counting method. It counts as functional. The method, boiled down:
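C2C12 mouse myoblasts were grown in high-glucose DMEM with 10% FBS. At 80% confluence they were differentiated into myotubes with 2% horse serum. Myotubes were exposed to compound (10 µM) for 16 h in medium with 0.1% horse serum, then washed with KRB pH 7.4 and given 1 µCi/mL [3H]-2-deoxyglucose for 10 min at 37 °C. After ice-cold washes and 0.1% SDS lysis, scintillation counts were normalised to BCA protein. Results are fold change vs DMSO, mean ± SEM, one-way ANOVA.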

Data set [1] is described as follows: Inhibition of NADH:ubiquinone oxidoreductase in rat liver mitochondria incubated for 3 mins.
A short description of data set [2]: Apparent permeability in MDCK-MDR1 cells at 10 uM after 30 mins by LC-MS/MS analysis. It counts as ADME, cell-based, Canis lupus familiaris. As to conditions: dog. The method, boiled down:
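Test article was taken from a 10 mM DMSO stock and diluted in DMEM to a final 10 µM donor solution, with 10 µM propranolol as internal standard. It was applied to hMDR1-MDCK monolayers on filters. Transfer to the receiver compartment was measured over 30 min in both directions, apical-to-basolateral and basolateral-to-apical. Quantification was by LC-MS/MS, n = 3.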

With `O=C(O)CCCc1cccs1`, the “fold change (FC)” value with C2C12 was found to be 1.16.

In the case of `O=C(CCC(=O)N1CCN(c2ccc(C(F)(F)F)cn2)CC1)c1cccs1`, in the data set with C2C12, the “fold change (FC)” value was determined as 1.22.

The molecule `O=C(CCCc1cccs1)N1CCN(c2ccccc2)CC1` showed an IC50 in data set [1] of 133 µM. Moreover, the “fold change (FC)” value in the data set with C2C12 turned out to be 0.96.

The molecule `CN1CCN(C(=O)CCCc2cccs2)CC1` yielded an IC50 in data set [1] of 161 µM. Further, the “fold change (FC)” value in the data set with C2C12 stood at 0.84.

Take `O=C(CCCc1cccs1)N1CCN(c2ccc(C(F)(F)F)c(Cl)n2)CC1`: in the data set with C2C12, the “fold change (FC)” value turned out to be 1.22.

In the case of `O=C(c1cccs1)N1CCN(c2ccc(C(F)(F)F)cc2)CC1`, the “fold change (FC)” value in the data set on C2C12 worked out at 0.93.

Regarding `O=C(CCCc1cn[nH]c1)N1CCN(c2ccc(C(F)(F)F)cc2)CC1`, the fold change (FC) in the data set with C2C12 came out at 1.35.

As for `O=C(CCCc1cccs1)N1CCN(c2ncc(C(F)(F)F)cc2Cl)CC1`, the “fold change (FC)” value in the data set with C2C12 is 1.13.

Consider `O=C(CCCCCc1cccs1)N1CCN(c2ccc(C(F)(F)F)cc2)CC1`, for which the “fold change (FC)” value in the data set on C2C12 amounted to 1.33.

Consider `COC(=O)CCCc1cccs1`, for which the “fold change (FC)” value in the data set with C2C12 is given as 1.09.

With `Cc1ccc(N2CCN(C(=O)CCCc3cccs3)CC2)cc1`, in the data set on C2C12, the “fold change (FC)” value turned out to be 1.

On to `O=C(CCC(=O)N1CCN(c2ncc(C(F)(F)F)cc2Cl)CC1)c1cccs1`, for which the “fold change (FC)” value in the data set with C2C12 is listed as 1.26.

With `FC(F)(F)c1ccc(N2CCN(CCCCc3cccs3)CC2)cc1`, the “fold change (FC)” value in the data set on C2C12 worked out at 1.36.

`O=C(CCCc1cccs1)N1CCN(c2ccc(C(F)(F)F)cc2Br)CC1`: in the data set with C2C12, the “fold change (FC)” value was determined as 1.02.

Take `O=C(CCCc1cccs1)N1CCC(c2ccccc2)CC1`: the “fold change (FC)” value in the data set on C2C12 is given as 1.25.

For `O=C(CCCc1cccs1)N1CCN(c2ccc(C(F)(F)F)cn2)CC1`, in the data set with C2C12, the “fold change (FC)” value stood at 1.

Regarding `O=C(CCSc1cccs1)N1CCN(c2ncc(C(F)(F)F)cc2Cl)CC1`, the “fold change (FC)” value with C2C12 amounted to 1.31.

Consider `CCCCCCCC(=O)N1CCN(c2ccc(C(F)(F)F)cc2)CC1`, for which the “fold change (FC)” value in the data set on C2C12 is 1.38.

In turn, `O=C(CCCc1cccs1)N1CCN(c2ccc([N+](=O)[O-])cc2)CC1` came in with an IC50 in data set [1] of 17 µM. Further, the “fold change (FC)” value with C2C12 was found to be 1.06.

As for `O=C(CCCc1cccs1)N1CCN(c2ccc(F)cc2)CC1`, the “fold change (FC)” value in the data set with C2C12 is on record as 1.16.

`O=C(CCCc1cccs1)NNc1ccc(C(F)(F)F)cc1`: in the data set with C2C12, the “fold change (FC)” value amounted to 1.24.

For the molecule `Nc1ccc(N2CCN(C(=O)CCCc3cccs3)CC2)cc1`, the “fold change (FC)” value with C2C12 was determined as 1.32.

Consider `CCCCC(=O)N1CCN(c2ccc(C(F)(F)F)cc2)CC1`, for which the fold change (FC) in the data set on C2C12 was 1.28.

Turning to `O=C(CCCc1cccs1)Nc1ccc(C(F)(F)F)cc1`, the IC50 in data set [1] was determined as 92 µM. In addition, the “fold change (FC)” value in the data set with C2C12 came out at 1.11.

`O=C(CCCCc1ccccc1)N1CCN(c2ccc(C(F)(F)F)cc2)CC1` came in with an IC50 in data set [1] of 6 µM. The “fold change (FC)” value in the data set on C2C12 worked out at 1.95.

Turning to `O=C(CCCc1cccs1)N1CCN(c2ccccc2C(F)(F)F)CC1`, the “fold change (FC)” value with C2C12 was found to be 0.85.

For the molecule `COC(=O)CCCCCCCC(=O)N1CCN(c2ccc(C(F)(F)F)cc2)CC1`, the “fold change (FC)” value with C2C12 was 1.08.

Consider `CC(=O)N1CCN(c2ccc(C(F)(F)F)cc2)CC1`, for which the “fold change (FC)” value in the data set with C2C12 was 1.43.

Take `O=C(Cc1cccs1)N1CCN(c2ccc(C(F)(F)F)cc2)CC1`: the “fold change (FC)” value with C2C12 is reported as 1.33.

In the case of `O=C(CCCCc1cccs1)N1CCN(c2ccc(C(F)(F)F)cc2)CC1`, in data set [1], 60 µM corresponded to half-maximal inhibition (IC50). In the data set on C2C12, the “fold change (FC)” value is 1.78.

In the case of `O=C(O)CCCCCCCC(=O)N1CCN(c2ccc(C(F)(F)F)cc2)CC1`, the “fold change (FC)” value in the data set with C2C12 is listed as 1.38.

Consider `O=C(CCC(=O)N1CCN(c2ccc(C(F)(F)F)cc2)CC1)c1cccs1`, for which the “fold change (FC)” value in the data set on C2C12 was 1.19.

With `O=C(CCc1cccs1)N1CCN(c2ccc(C(F)(F)F)cc2)CC1`, the “fold change (FC)” value in the data set on C2C12 was 1.09.

As for `O=C(CCSc1cccs1)N1CCN(c2ccc(C(F)(F)F)cc2)CC1`, in data set [1], half-maximal inhibition (IC50) required 14 µM. Further, the “fold change (FC)” value in the data set on C2C12 turned out to be 2.14.

`O=C(CCC(=O)N1CCC(c2ccc(C(F)(F)F)cc2)CC1)c1cccs1`: the “fold change (FC)” value in the data set on C2C12 stood at 1.31.

Molecule `O=C(CCCc1cccs1)N1CCN(c2ccc(C(F)(F)F)cc2Cl)CC1` yielded an IC50 in data set [1] of 46 µM. Also, the “fold change (FC)” value in the data set with C2C12 amounted to 1.58.

Consider `O=C(CCCc1cccs1)N1CCN(C2CCCCC2)CC1`, for which the “fold change (FC)” value in the data set with C2C12 is on record as 1.29.

In data set [1], `O=C(CCCc1cccs1)N1CCC(c2ccc(C(F)(F)F)cc2)CC1` yielded a half-maximal inhibitory concentration (IC50) of 15 µM. Moreover, in the data set with C2C12, the “fold change (FC)” value turned out to be 2.14.

For the molecule `O=C(CCCc1cccs1)N1CCN(c2cc(C(F)(F)F)cc(C(F)(F)F)c2)CC1`, the “fold change (FC)” value in the data set with C2C12 came to 1.42.

As for `FC(F)(F)c1cnc(N2CCNCC2)c(Cl)c1`, in the data set with C2C12, the “fold change (FC)” value turned out to be 1.16.

As to `COCCNC(=O)CCCCCCCC(=O)N1CCN(c2ccc(C(F)(F)F)cc2)CC1`, the “fold change (FC)” value in the data set with C2C12 came out at 2.35.

For the molecule `CN1CCN(c2ncc(C(F)(F)F)cc2Cl)CC1`, it took 67 µM to reach half-maximal inhibition in data set [1] (IC50). For the same molecule, the “fold change (FC)” value in the data set with C2C12 is 0.92.

On to `O=C(CCc1ccco1)N1CCN(c2ccc(C(F)(F)F)cc2)CC1`, for which the “fold change (FC)” value with C2C12 stood at 1.11.

On to `CC(C)NCC(O)COc1cccc2ccccc12` (centres undefined) [PROPRANOLOL], for which, in data set [2], the Papp at 0.5 h, 10 µM was found to be 21.8 ×10⁻⁶ cm/s.
